Experimental data from PMC7498667 (Neoplasia (New York, N.Y.), 2020).

Experiments:
[1] = tested on: AR+/ER−/PR− breast cancer; details: cited from earlier work
[2] = tested on: MDA-MB-453, HCC1428 and MCF-7 cells; assay: Apoptosis analysis by flow cytometry; assay type: cell-based, human; details: 10 µM, 3-day treatment
Summary of the method: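 MDA-MB-453, HCC1428 and MCF-7 cells were treated for 72 h with a concentration range of test compound, with AR antagonist comparators at 10 µM. For the time course, MDA-MB-453 and HCC1428 cells received 1 µM. Cells were washed in cold PBS, stained with an apoptosis detection kit and analysed by flow cytometry for percent live and apoptotic cells. Data are mean ± SEM, n=3.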

[3] = tested on: MDA-MB-453 xenograft tumor; assay: Antitumor efficacy in MDA-MB-453 xenograft tumor model; assay type: in vivo, mice; details: enzalutamide 50 mg/kg IP dose
Summary of the method: (§1)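 Male CB.17 SCID mice were implanted s.c. with 5 × 10^6 MDA-MB-453 cells in 5 mg/ml Matrigel. At a mean tumour volume of 100 mm3, mice were randomised by tumour size. Test compound or vehicle (20% PEG400 + 6% Cremophor EL + 74% PBS) was given i.p. daily. Tumours and body weights were measured twice weekly, with volume = length × width²/2. Data are mean ± SEM, n=8.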

[4] = tested on: metastatic AR+, TNBCs; details: phase 2, metastatic AR+ TNBC; cited from earlier work
[5] = Animal weight and signs of toxicity in efficacy experiment; assay type: in vivo; details: entire efficacy experiment, MDA-MB-453 xenograft mice
Summary of the method: as §1

[6] = tested on: MDA-MB-453, HCC1428 and MCF-7 cells; assay: Cell cycle analysis by flow cytometry; assay type: cell-based, human; details: 10 µM, 72 h
Summary of the method: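 MDA-MB-453, HCC1428 and MCF-7 cells were treated for 72 h with a concentration range of test compound (AR antagonist comparators at 10 µM), or with 1 µM over a time course. Cells were fixed in 70% ethanol overnight at 4 °C, stained with propidium iodide plus 0.2 mg/ml RNase A for 30 min at room temperature, and cell-cycle distribution was measured by flow cytometry. Data are mean ± SEM.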

[7] = tested on: caspase-8, −9, −3, and −7 and PARP; assay: Cleavage of caspases and PARP, Western blot; assay type: cell-based, human; details: 1 or 10 µM, MDA-MB-453 and HCC1428, 48 h
Summary of the method: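 MDA-MB-453 and HCC1428 cells were exposed to a concentration range of test compound for 48 h. Cells were lysed in RIPA with protease and phosphatase inhibitors for 30 min on ice. Lysates were run on SDS-PAGE and transferred to PVDF. Membranes were blocked in 5% milk in TBST, probed with primary antibodies for cleaved caspases and PARP overnight at 4 °C and with HRP secondary, then developed by ECL.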

[8] = tested on: 5 AR+ breast cancer cell lines; assay: Cell growth inhibition, WST-8 assay, statements for the whole panel; assay type: cell-based, human; details: concentrations up to 10 µM, 5 AR+ cell lines
[9] = tested on: AR protein; assay type: cell-based, human; details: MDA-MB-453 cells, combination with ARD-61 for 24 h

For `CC(O)(CS(=O)(=O)c1ccc(F)cc1)C(=O)Nc1ccc(C#N)c(C(F)(F)F)c1` (stereo not shown) [Bicalutamide], the “Clinical benefit ratio (CBR)” value [1] is listed as 19% and the Toxicity [1] is listed as “minimal toxicity”.
In the case of `CNC(=O)c1ccc(N2C(=S)N(c3ccc(C#N)c(C(F)(F)F)c3)C(=O)C2(C)C)cc1F` [Enzalutamide], the Apoptosis induction [2] is given as “minimal apoptosis”, the Antitumor activity [3] is given as “very similar with that of ARD-61 at 25 mg/kg” and the Progression-free survival [4] is given as “significant improvement”. The “Animal weight loss or other signs of toxicity” value [5] was “No animal weight loss or other signs of toxicity”, the “Effect on cell cycle (G2/M arrest)” value [6] was “minimal effect” and the “Effect on cleavage of caspase-8, −9, −3, −7 and PARP” value [7] was “minimal effect”. For the same compound, the “Inhibition of cell growth” value [8] was “minimal activity”.
With `C[C@]1(O)CC[C@H]2[C@@H]3CCC4=CC(=O)CCC4=C3C=C[C@@]21C` [R1881, metribolone] the “Effect on AR depletion induced by ARD-61” value [9] was “effectively block”.
